Data on four molecules can be found in publication PMC3045600 (Nucleic Acids Research, 2010).

Structures are written as SMILES. “And” between values parts separate entries of the source, which are not always exact repeats. Equal values may be shown once. Read-outs that look alike come from different tables or passages of the source.

Experiment [1] has as its target T1, exonuclease-deficient bacteriophage T4 DNA polymerase (gp43 exo−) (Enterobacteria phage T4, UniProt P04415, D219A).
T1 sequence (P04415 1-898 D219A): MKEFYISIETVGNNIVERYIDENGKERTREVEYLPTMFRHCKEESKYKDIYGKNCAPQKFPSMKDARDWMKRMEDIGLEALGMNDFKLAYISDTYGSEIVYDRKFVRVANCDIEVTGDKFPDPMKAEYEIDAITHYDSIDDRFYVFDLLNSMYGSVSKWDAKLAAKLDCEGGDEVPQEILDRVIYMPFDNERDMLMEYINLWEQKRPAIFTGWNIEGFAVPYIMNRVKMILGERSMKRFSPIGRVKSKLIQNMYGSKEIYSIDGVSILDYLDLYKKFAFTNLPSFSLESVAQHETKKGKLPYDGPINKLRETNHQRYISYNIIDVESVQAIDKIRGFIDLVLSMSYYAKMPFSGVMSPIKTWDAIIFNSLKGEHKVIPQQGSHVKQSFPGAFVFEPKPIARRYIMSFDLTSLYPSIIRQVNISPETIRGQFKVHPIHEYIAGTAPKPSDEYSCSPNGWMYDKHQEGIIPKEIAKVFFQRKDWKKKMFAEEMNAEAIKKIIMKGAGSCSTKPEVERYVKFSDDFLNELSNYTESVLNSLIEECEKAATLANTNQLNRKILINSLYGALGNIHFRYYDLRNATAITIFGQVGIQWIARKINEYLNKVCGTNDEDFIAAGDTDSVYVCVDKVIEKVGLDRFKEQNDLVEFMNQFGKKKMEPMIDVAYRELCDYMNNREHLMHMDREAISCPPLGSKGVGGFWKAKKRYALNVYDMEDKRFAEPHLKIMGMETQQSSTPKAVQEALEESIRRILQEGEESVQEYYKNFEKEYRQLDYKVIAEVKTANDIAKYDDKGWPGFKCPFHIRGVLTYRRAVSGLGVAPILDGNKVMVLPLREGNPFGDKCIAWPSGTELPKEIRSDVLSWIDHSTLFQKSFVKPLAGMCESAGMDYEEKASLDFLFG
The settings on record: opposite thymine, cited from earlier work; for Kd: read-out: Kd, app.

The target in experiment [2] is T1, exonuclease-deficient bacteriophage T4 DNA polymerase (gp43 exo−). The following applies: double abasic site, cited from earlier work; for Kd: read-out: Kd, app.
In experiment [3] the target is T2, bacteriophage T4 DNA polymerase (gp43 exo−) (Enterobacteria phage T4, UniProt P04415, D219A).
T2 sequence (P04415 1-898 D219A): T1 sequence (P04415 1-898 D219A)
The class given is biochemical. The settings on record: 150 µM dXTP, then 500 µM dGTP, quenched at 180 s; 13/20SP-mer. In outline:
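Exonuclease-deficient T4 gp43 (D219A), 500 nM, with 250 nM 5′-32P-labelled 13/20SP-mer, in 25 mM Tris–OAc pH 7.5, 150 mM KOAc, 10 mM 2-mercaptoethanol and 10 mM Mg2+ at 25°C. Test nucleotide (150 µM) was inserted for 5 min, then 500 µM dGTP was added. Reactions were quenched with 350 mM EDTA and resolved on 20% sequencing gels. Extended versus non-extended primer was quantified by phosphorimaging, corrected for the zero point.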

The target in experiment [4] is T1, exonuclease-deficient bacteriophage T4 DNA polymerase (gp43 exo−). The settings on record: blunt end DNA, cited from earlier work; for Kd: read-out: Kd, app.
The target is the same in experiment [5]. The settings on record: single abasic site, cited from earlier work; for Kd: read-out: Kd, app.
Experiment [6] addresses T2, bacteriophage T4 DNA polymerase (gp43 exo−). The following applies: previously demonstrated; cited from earlier work.

For `O=[N+]([O-])c1ccc2c(ccn2C2CC(O)C(COP(=O)(O)OP(=O)(O)OP(=O)(O)O)O2)c1` (stereo not shown) [5-NITP], the kpol in experiment [1] was 0.9 ± 0.1 s⁻¹; in experiment [2], 70 ± 6 s⁻¹; in experiment [4], 0.015 ± 0.004 s⁻¹; in experiment [5], 126 s⁻¹ and 126 ± 7 s⁻¹. For the same molecule, the “kpol/Kd, app” value in experiment [1] was 100 000 M^−1 s^−1; in experiment [2] it was 3 890 000 M^−1 s^−1; in experiment [4], 710 M⁻¹ s⁻¹; in experiment [5], 7 000 000 M^−1 s^−1. Also, the Kd in experiment [1] was 9 ± 1 µM; in experiment [2], 18 ± 5 µM; in experiment [4] it was 21 ± 8 µM; in experiment [5], 18 ± 3 µM. Moreover, the “Extension beyond the nucleotide paired opposite an abasic site” value in experiment [3] is given as “does not extend”.
Regarding `O=P(O)(O)OP(=O)(O)OP(=O)(O)OC[C@H]1O[C@@H](n2ccc3cc(-c4ccccc4)ccc32)C[C@@H]1O` [5-PhITP], the kpol was 0.16 ± 0.01 s⁻¹ in experiment [1]; 45 ± 3 s⁻¹ in experiment [2]; 0.007 ± 0.004 s⁻¹ in experiment [4]; 53 s⁻¹ and 53 ± 4 s⁻¹ in experiment [5]. The “kpol/Kd, app” value in experiment [1] was 6400 M⁻¹ s⁻¹; in experiment [2] it was 3 750 000 M^−1 s^−1; in experiment [4], 160 M⁻¹ s⁻¹. Also, the Kd in experiment [1] is 25 ± 7 µM; in experiment [2] it was 12 ± 2 µM; in experiment [4], 45 ± 8 µM; in experiment [5], 14 ± 3 µM. Besides, in experiment [3], the “Extension beyond the nucleotide paired opposite an abasic site” value is “does not extend”.
Take `Nc1ncnc2c1ncn2[C@H]1C[C@H](O)[C@@H](COP(=O)(O)OP(=O)(O)OP(=O)(O)O)O1` [dATP]: the “Extension beyond the nucleotide paired opposite an abasic site” value in experiment [6] is recorded as “extends beyond”; in experiment [3] it was “showed extension beyond the abasic site”. In addition, the kpol in experiment [1] is 100 ± 10 s⁻¹; in experiment [2] it was 0.55 ± 0.05 s⁻¹; in experiment [5] it was 0.15 ± 0.01 s⁻¹. For the same molecule, the “kpol/Kd, app” value in experiment [1] is 10 000 000 M^−1 s^−1; in experiment [2], 3500 M⁻¹ s⁻¹; in experiment [5], 4300 M⁻¹ s⁻¹. In addition, the Kd is 10 ± 2 µM in experiment [1], 157 ± 28 µM in experiment [2] and 35 ± 5 µM in experiment [5].
For the molecule `Nc1nc2c(ncn2[C@H]2C[C@H](O)[C@@H](COP(=O)(O)OP(=O)(O)OP(=O)(O)O)O2)c(=O)[nH]1` [dGTP], in experiment [6], the “Extension beyond the nucleotide paired opposite an abasic site” value is “extends beyond”.
